Assays:
Rattus norvegicus [1] = assay: Compound was evaluated for the hypolipidemic activity at 20 mg/kg per day orally for 14 days on triglycerides content in rat HDL; format: functional; details: route oral
In short: (§1)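 Male Sprague–Dawley rats (~300 g) were dosed orally each day. Blood was drawn from the abdominal vein. Lipoprotein fractions (chylomicron, VLDL, LDL, HDL) were separated by the Hatch–Lees and Havel methods. Each fraction was assayed for cholesterol, triglyceride (enzymatic kit), neutral lipids, phospholipids and Lowry protein. Values are % of 1% CMC vehicle control, N = 6.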

[2] = molecular target: T1, 3-hydroxy-3-methylglutaryl-coenzyme A reductase (Mus musculus) (UniProt Q01237); assay: In Vivo effect for the hypolipidemic activity on HMG-CoA reductase in CF1 mice after 16 days of oral administration at a dose of 10 mg/kg; format: organism-based; design: dose 10 mg/kg
T1 sequence (whole entry): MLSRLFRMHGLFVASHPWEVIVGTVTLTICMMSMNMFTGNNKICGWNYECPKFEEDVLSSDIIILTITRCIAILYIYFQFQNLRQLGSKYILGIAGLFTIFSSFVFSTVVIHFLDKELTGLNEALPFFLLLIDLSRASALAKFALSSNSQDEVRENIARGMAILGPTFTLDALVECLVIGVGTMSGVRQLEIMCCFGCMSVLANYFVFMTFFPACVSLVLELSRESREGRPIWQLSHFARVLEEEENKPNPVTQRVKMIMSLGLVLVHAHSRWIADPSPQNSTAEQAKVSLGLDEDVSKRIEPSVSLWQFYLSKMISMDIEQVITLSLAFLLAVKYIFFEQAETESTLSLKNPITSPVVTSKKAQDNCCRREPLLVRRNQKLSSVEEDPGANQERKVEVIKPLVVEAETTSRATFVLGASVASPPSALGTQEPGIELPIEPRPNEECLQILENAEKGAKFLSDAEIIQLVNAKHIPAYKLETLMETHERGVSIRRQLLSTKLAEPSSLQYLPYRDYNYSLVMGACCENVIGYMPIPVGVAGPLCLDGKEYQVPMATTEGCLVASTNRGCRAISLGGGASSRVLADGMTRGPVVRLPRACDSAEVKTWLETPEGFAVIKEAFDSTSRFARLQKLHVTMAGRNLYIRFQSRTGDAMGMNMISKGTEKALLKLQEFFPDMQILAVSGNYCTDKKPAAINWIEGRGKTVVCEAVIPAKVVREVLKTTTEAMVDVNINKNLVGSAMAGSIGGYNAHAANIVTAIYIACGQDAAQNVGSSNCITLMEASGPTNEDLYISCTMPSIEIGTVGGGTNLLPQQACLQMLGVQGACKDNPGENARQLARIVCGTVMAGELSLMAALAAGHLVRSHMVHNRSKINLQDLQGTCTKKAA
In short: (§2)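 CF1 male mice are dosed orally at 10–60 mg/kg per day for 16 days, with 1% CMC as the control vehicle. Liver is homogenized at 10% in 0.25 M sucrose + 0.001 M EDTA, pH 7.2. Enzymes are assayed by literature methods, with Lowry protein. Activity is given as % of control (X ± SD, N = 6), with p from Student's t test.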

Mus musculus [3] = assay: Hypolipidemic activity in CF1 male mice at a dose of 20 mg/kg per day, serum triglyceride measured on the 16th day; format: functional
In short: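 CF1 male mice (~30 g) were given 20 mg/kg per day ip at 11:00 a.m.; N = 6 per group. Tail-vein serum was collected in nonheparinized microcapillaries. Cholesterol was measured on days 9 and 16 by modified Liebermann–Burchard on duplicate 25 µL samples. Triglyceride was measured on day 16 in a separate group, duplicate 50 µL. Values are % control ± SD; Student's t test.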

Mus musculus [4] = assay: Compound was evaluated for the hypolipidemic activity in CF1 male mice at a dose of 20 mg/kg orally for Serum cholesterol at 16th day; format: functional; details: route oral
In short: (§3)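 CF1 male mice received the agent orally in 1% CMC at 10–60 mg/kg per day. Tail-vein blood was taken on days 9 and 16. Serum cholesterol was measured by modified Liebermann–Burchard on duplicate 25-µL samples, and serum triglyceride on day 16 in duplicate 50-µL samples. Values are % of vehicle control, mean ± SD, N = 6; Student's t test.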

Mus musculus [5] = species: Mus musculus; assay: In Vitro evaluation for the CF1 liver enzyme activity on phosphatidate phosphohydrolase at concentration 100 uM
In short: (§4)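 Mouse liver enzymes assayed in vitro on 10% homogenates of CF1 male mouse liver, with test drug added at 50–200 μM. Each enzyme follows a published procedure. Protein is measured by Lowry. Activity is given as % of untreated control (X ± SD, N = 6).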

Mus musculus [6] = assay: Compound was evaluated for the hypolipidemic activity in CF1 male mice at a dose of 10 mg/kg orally for Serum cholesterol at 9th day.; format: functional; details: route oral; in short: as §3
Rattus norvegicus [7] = assay: Compound was evaluated for the hypolipidemic activity at 20 mg/kg per day orally for 14 days on protein content in rat liver; format: functional; details: route oral
In short: (§5)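 Male Sprague–Dawley rats were dosed orally for 14 days. Liver, small intestine and a 24-h fecal collection were lipid-extracted. Extracts were assayed for cholesterol (modified Liebermann–Burchard), triglyceride (enzymatic kit), neutral lipids, phospholipids and protein. Values are % of 1% CMC vehicle control, mean ± SD, N = 6.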

Rattus norvegicus [8] = assay: Compound was evaluated for the hypolipidemic activity at 20 mg/kg per day orally for 14 days on neutral lipids content in rat HDL; format: functional; details: route oral; in short: as §1
Mus musculus [9] = assay: Compound was evaluated for the hypolipidemic activity in CF1 male mice at a dose of 40 mg/kg orally for Serum cholesterol at 16th day; format: functional; details: route oral; in short: as §3
Mus musculus [10] = species: Mus musculus; assay: In Vitro evaluation for the CF1 liver enzyme activity on Hepatic lipoprotein lipase at concentration 100 uM; format: functional; in short: as §4
Rattus norvegicus [11] = assay: Compound was evaluated for the hypolipidemic activity at 20 mg/kg per day orally for 14 days on neutral lipids content in rat LDL; format: functional; details: route oral; in short: as §1
Mus musculus [12] = assay: In Vivo effect for the hypolipidemic activity on Hepatic lipoprotein lipase in CF1 mice after 16 days administered orally at a dose of 10 mg/kg; format: functional; details: route oral; in short: as §2
Mus musculus [13] = species: Mus musculus; assay: In Vitro evaluation for the CF1 liver enzyme activity on Mitochondrial citrate exchange at concentration 200 uM; format: functional; in short: as §4
Rattus norvegicus [14] = assay: Compound was evaluated for the hypolipidemic activity at 20 mg/kg per day orally for 14 days on neutral lipid content in rat liver; format: functional; details: route oral; in short: as §5
Rattus norvegicus [15] = assay: Compound was evaluated for the hypolipidemic activity at 20 mg/kg per day orally for 14 days on triglycerides content in rat feces.; format: functional; details: route oral; in short: as §5
[16] = molecular target: T1, 3-hydroxy-3-methylglutaryl-coenzyme A reductase (Mus musculus); assay: In Vivo effect for the hypolipidemic activity on HMG-CoA reductase in CF1 mice after 16 days of oral administration at a dose of 60 mg/kg; format: organism-based; design: dose 60 mg/kg; in short: as §2
Mus musculus [17] = assay: Compound was evaluated for the hypolipidemic activity in CF1 male mice at a dose of 10 mg/kg orally for Serum cholesterol at 16th day; format: functional; details: route oral; in short: as §3
Mus musculus [18] = assay: Compound was evaluated for the hypolipidemic activity in CF1 male mice at a dose of 20 mg/kg orally for Serum cholesterol at 9th day; format: functional; details: route oral; in short: as §3
Mus musculus [19] = assay: In Vivo effect for the hypolipidemic activity on Hepatic lipoprotein lipase in CF1 mice after 16 days administered orally at a dose of 40 mg/kg; format: functional; details: route oral; in short: as §2
Mus musculus [20] = assay: In Vivo effect for the hypolipidemic activity on phosphatidate phosphohydrolase in CF1 mice after 16 days administered orally at a dose of 40 mg/kg; format: organism-based; design: dose 40 mg/kg; in short: as §2

For COc1ccc(C2C(=O)c3ccccc3C2=O)cc1 [ANISINDIONE], the Control (Rattus norvegicus [1]) was 59%, the Control [2] was 116% and the “Serum triglyceride, % of control” value (Mus musculus [3]) was 42%. For the same compound, the Control (Mus musculus [4]) was 62%, the Control (Mus musculus [5]) was 29% and the Control (Mus musculus [6]) was 82%. The Control (Rattus norvegicus [7]) was 100%, the Control (Rattus norvegicus [8]) was 113% and the Control (Mus musculus [9]) was 48%. The Control (Mus musculus [10]) was 94%, the Control (Rattus norvegicus [11]) was 69% and the Control (Mus musculus [12]) was 83%. It also gave a Control (Mus musculus [13]) of 36%, a Control (Rattus norvegicus [14]) of 84% and a Control (Rattus norvegicus [15]) of 118%. The Control [16] was 126%, the Control (Mus musculus [17]) was 63% and the Control (Mus musculus [18]) was 67%. The Control (Mus musculus [19]) was 89% and the Control (Mus musculus [20]) was 57%.

— ChEMBL document CHEMBL1123129, “Hypolipidemic activity of indan-1,3-dione derivatives in rodents” (J Med Chem, 1985)
